In the library only some 4.9% were active in any assay of this set; here they are far more common.
STAT3 act = IL-6 driven STAT3 reporter potentiators, primary screen, U3A cells, luciferase, luminescence, MLSCN library; IL-6 STAT3-luciferase reporter; 100% = signal with IL-6 EC80 alone; activation (% of control), % at 5.6 µM; 190,000 compounds, 0.91% hits; AID 871, 2007;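 active means activation above the screen-wide mean of compound activation plus 3 SD, cut at about 130% in these data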;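 further: 0% = background luminescence of wells with medium and substrate only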
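Assay system – human STAT1-deficient U3A cells with stable STAT3-luciferase reporter · Also added – IL-6 (33 ng/mL) · Schedule – compound 1 h, then IL-6 6 h at 37 °C · Technique – reporter luminescence signal · Evaluation – % activation versus median of IL-6-stimulated wells · Benchmarks – IL-6-only wells as 100% reference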
APP 5'UTR act = activators of APP 5'UTR luciferase reporter, primary screen, SH-SY5Y cells. SH-SY5Y APP 5'UTR luciferase reporter, luminescence; zero percent = DMSO vehicle wells. activation, % at 2 µM. 190,000 compounds, 1% hits;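 active means activation above a set limit, based on mean plus 3 SD of controls, cut at about 140% in these data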
NF-kB expr up = activators of NF-kB expression in neurons, primary screen, cell-based, HTS; human neuronal cells, NF-kB reporter expression; active compounds read high; fold change at 12.5 µM; 190,000 compounds, 1.6% hits; AID 1239, 2008; in the data active means fold change above about 3.3
STAT1 inh = STAT1 signaling inhibitors, primary screen, cell-based, HTS, luciferase reporter | inhibition, % at 5.5 µM | 200,000 compounds, 0.35% hits | NIH 3T3 STAT1-luciferase reporter, IFN-gamma, luminescence;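 active means inhibition above a set limit, the mean inhibition across all tested compounds plus 3 SD, cut at about 34% in these data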;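 further: 0% = IFN-gamma with DMSO and 100% = IFN-gamma with 300 µM nifuroxazide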
STAT3 inh = IL-6 driven STAT3 reporter inhibitors, primary screen, U3A cells, luciferase, luminescence, MLSCN library. AID 862, 2007. 190,000 compounds, 0.89% hits. inhibition, % at 5.5 µM. IL-6 STAT3-luciferase reporter; host cell line lacks STAT1;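 active means inhibition above the mean inhibition across all screened compounds plus 3 SD, cut at about 44% in these data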;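 further: 0% = DMSO only wells and 100% = 100 µM nifuroxazide control wells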
STAT1 act = STAT1 signaling activators, primary screen, cell-based, HTS, luciferase reporter. NIH 3T3 STAT1-luciferase reporter, IFN-gamma, luminescence; 100% = IFN-gamma alone, no compound. activation (% of control), % at 5.5 µM. 200,000 compounds, 2.6% hits;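 active means activation above the screen-wide mean activation plus 3 SD, cut at about 130% in these data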;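 further: raw ratio to IFN-gamma control signal so 100% means no change and 0% no light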
Starred values were filed as active, the others as inactive; . = not tested or not shown.

SMILES	STAT3 act	APP 5'UTR act	NF-kB expr up	STAT1 inh	STAT3 inh	STAT1 act
Cc1cc([N+](=O)[O-])cnc1Sc1nccn1C	97	6	1.1	-2	12	102
O=C1c2cccc3c(N4CCCCC4)ccc(c23)C(=O)N1CCO	95	59	1.6	-35	12	131*
Cn1cc(/C=N/NC(=O)c2ccc(C#N)cc2F)c2ccccc21	99	-5	0.93	-1	6	97
CCC(C)(C)NC(=O)c1cc(S(=O)(=O)N2CCCCC2)ccc1N1CCOCC1	112	14	1	-3	-13	103
Cc1[nH]ccc(=O)c1Oc1ncc(C(F)(F)F)cc1Cl	98	4	1	0	6	98
c1ccc(-c2nnc(-c3ccco3)o2)cc1	99	67	1.7	-42	5	138*
CCN(CC)S(=O)(=O)c1ccc(C(=O)NCCN(C)C)cc1	100	15	1	-6	2	105
CC1CCc2[nH]c3ccc(C(=O)NCCCOC(C)C)cc3c2C1 (configuration not stated)	101	-2	1.1	-4	7	101
CN(C)/C=N/c1ncc(C(=O)c2ccc(-c3ccccc3)cc2)s1	88	6	1.1	1	22	97
CCOc1ccc(CO/N=C/c2c(C)[nH]c(=O)[nH]c2=O)cc1	91	18	1	-1	21	100
CNC(=S)Nc1ccc(-c2nc3ccc(C)cc3s2)cc1	62	172*	.	4	47*	95
CCOC(=O)CSc1nc(-c2ccc3c(c2)OCO3)ccc1C#N	111	202*	0.74	-28	-7	126
Cc1ccc(C(=O)Cn2nnc3ccccc32)cc1	103	104	3.3*	-21	-3	119
CCCCOC(=O)Nc1ccc(N(C)C)cc1	107	171*	4*	-50	-11	144*
Nc1ccc2nc(CCc3ccccc3)[nH]c2c1	105	23	1	-17	-8	116
COc1ccc2nc(NC(=O)c3cccnc3SC)sc2c1	83	66	2.1	-32	22	128
COc1cc2c(cc1OC)-c1cc(N3CCCCCC3)nc(=O)n1CC2	114	13	0.71	-4	-13	104
COc1ccc(-c2[nH]ncc2/C=N/NC(=O)c2cccc([N+](=O)[O-])c2)cc1OC	101	4	0.68	1	1	97
O=C(CN1CCCC1)Nc1ccc(NC(=O)Nc2ccccc2)cc1	102	51	1.7	-34	1	131*
O=C(/C=C/c1ccccc1[N+](=O)[O-])Nc1ccccc1	81	172*	8.3*	-33	26	128
CCCCCOc1ccc(CN2CCOCC2)cc1Cl	106	144*	1.9	-15	-1	116
Cc1ccc(C(=O)Nc2ccc(C(F)(F)F)n(C)c2=O)cc1	104	71	0.99	-37	-3	133*
CCOc1c2ccc(C(=O)NCCc3cccs3)cc2nn1CC	104	81	3	-49	3	144*
Cn1c(SCc2ccc(C#N)cc2Cl)nc2ccccc21	91	187*	5.3*	-50	11	145*
C=CCN1C(=O)C(CC(=O)Nc2ccccc2)SC1=Nc1ccc(S(N)(=O)=O)cc1 (configuration not stated)	90	8	0.61	-4	16	104
COc1ccc(CSc2nc3ccccc3[nH]2)cc1	74	150*	5.7*	-9	37	108
CC(C)c1cc(C(=O)NCCc2ccccc2)no1	105	75	2.2	-37	7	133*
COc1ccccc1-c1cc(SC)c(C#N)c(=O)o1	104	-1	1.7	-37	-2	133*
O=c1[nH]c2ccccc2c(O)c1-c1cc2ccccc2oc1=O	102	-16	1	-1	3	101
CN(C)c1ccc(/C=N/OC(=O)Nc2ccccc2Cl)cc1	82	5	1.6	-2	25	104
